Screening results: PubChem, several laboratories
This is a sample that favours compounds with a hit; in the whole collection about 3.7% have one here.
Furin inhibitor: human furin inhibition | P09958 | purified furin, fluorogenic substrate cleavage | inhibition, % at 20 µM or 30 µM | 0.061% of 220,000 active; in the data active = inhibition above about 25%
NPY2 pot ag: potentiates or activates human NPY-Y2 receptor; 0.45% of 220,000 active; P49146; activation, % at 3.6 µM; AID 1359; cells expressing NPY-Y2, potentiator/agonist read-out; in the data active = activation above about 27%;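 note: cells stimulated with NPY near EC25 plus isoproterenol at EC100; 0% = vehicle plus submaximal agonist and 100% = vehicle plus saturating agonist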
Target sequence (P49146 whole entry, looked up): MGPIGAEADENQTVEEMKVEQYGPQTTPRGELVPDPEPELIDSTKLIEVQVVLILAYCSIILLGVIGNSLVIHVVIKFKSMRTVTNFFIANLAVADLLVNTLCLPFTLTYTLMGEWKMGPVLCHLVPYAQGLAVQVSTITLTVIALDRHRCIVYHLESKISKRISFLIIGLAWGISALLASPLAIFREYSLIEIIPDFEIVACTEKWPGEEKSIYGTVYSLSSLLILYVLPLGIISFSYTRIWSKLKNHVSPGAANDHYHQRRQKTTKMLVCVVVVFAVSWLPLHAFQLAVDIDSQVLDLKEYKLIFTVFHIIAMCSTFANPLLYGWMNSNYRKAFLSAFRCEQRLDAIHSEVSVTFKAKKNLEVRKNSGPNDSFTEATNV
KCC2 mod: KCC2 (human) Cl- transport modulation. Q9H2X9. KCC2 cells, thallium flux FluoZin-2 fluorescence. B-score of Tl+ flux slope (higher = more flux/activation; lower = inhibition) at 10 µM. 2.2% of 190,000 active;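 active = thallium flux slope and its plate-corrected score both differing from the plate sample mean at a set confidence after two filtering rounds, in either direction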;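 note: slope of fluorescence scaled to starting intensity during 10 to 20 s after thallium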
NPY-Y1 antag: antagonists of human neuropeptide Y receptor Y1; inhibition, % at 3.6 µM; 1% of 200,000 active; P25929; AID 1040; HEK293-CNG Y1 cells, membrane potential fluorescence; NPY at EC95, then isoproterenol;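 active = inhibition above the campaign mean inhibition of all tested compounds plus 3 SD, cut at about 20% in these data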;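 note: 0% = DMSO wells given NPY plus isoproterenol and 100% = isoproterenol alone without NPY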
Target sequence (P25929 whole entry, looked up): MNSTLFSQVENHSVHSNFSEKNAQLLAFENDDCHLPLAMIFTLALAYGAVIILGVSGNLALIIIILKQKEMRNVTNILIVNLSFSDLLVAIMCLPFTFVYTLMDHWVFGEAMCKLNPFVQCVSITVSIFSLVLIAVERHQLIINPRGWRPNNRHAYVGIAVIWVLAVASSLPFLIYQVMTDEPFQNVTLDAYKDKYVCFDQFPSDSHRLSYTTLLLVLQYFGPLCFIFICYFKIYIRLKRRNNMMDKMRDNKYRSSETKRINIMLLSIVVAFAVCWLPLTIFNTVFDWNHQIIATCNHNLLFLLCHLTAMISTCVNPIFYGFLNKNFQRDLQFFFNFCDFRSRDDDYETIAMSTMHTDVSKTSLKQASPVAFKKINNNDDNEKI
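Assay system: HEK293 cells with Y1 receptor plus CNG channel | Probe or stimulus: NPY (25 nM), isoproterenol (1 µM), Ro 20-1724 (25 µM) | Timing: Compound incubation 1 h at room temperature, readout 45 min post-stimulation | Measured by: Membrane-potential fluorescent dye readout | Benchmarks: High control isoproterenol alone, low control NPY with isoproterenol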
NPY-Y1 PAM-ag: potentiators or agonists of human neuropeptide Y receptor Y1. P25929. NPY-Y1 expressing cells, potentiator/agonist activation. activation, % at 3.6 µM. 0.37% of 220,000 active. AID 1304; in the data active = activation above about 33%, passing the limit was not always enough;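 note: cells stimulated with NPY at EC10 then isoproterenol at EC100; 0% = low agonist plus stimulus and 100% = saturating agonist plus stimulus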
NPY Y2 blocker: antagonists of human neuropeptide Y receptor Y2. NPY-Y2 expressing cells, antagonist mode. inhibition, % at 2.7 µM. 0.99% of 140,000 active; in the data active = inhibition above about 17%;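 note: 0% = vehicle with agonist challenge and 100% = reference antagonist with challenge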
KCC2 sec1: confirmation of human KCC2 transport modulators | shares compounds with KCC2 mod | HEK293-KCC2, thallium flux, FluoZin2 fluorescence; active compounds read high | normalised thallium flux (F/F0 slope) at 10 µM | 15% of 3,700 active;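 active = thallium flux slope above the same plate's solvent-only control mean plus 3 SD; inconclusive = the two replicate wells disagree; inactive = no significant difference from solvent-only control wells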
KCC2 bumet counter: bumetanide-insensitive thallium flux in KCC2 cells with ouabain, counter-screen; shares compounds with KCC2 mod; HEK293-KCC2 + bumetanide/ouabain, thallium flux FluoZin2; active compounds read high; normalized thallium flux at 10 µM; 49% of 3,700 active;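 active = thallium entry rate above the same plate's blocked-transporter control wells by more than 3 SD; inconclusive = the two repeat wells disagree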;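 note: raw slope of fluorescence over initial fluorescence between 10 and 20 s after thallium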
KCC2 secondary2: confirmation of human KCC2 transport modulators. normalized thallium flux at 10 µM. 23% of 3,700 active. shares compounds with KCC2 mod. AID 1715. HEK293-KCC2, thallium flux FluoZin2 fluorescence; actives lie on both sides; F/F0 rise rate, 10–20 s post-thallium;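 active = thallium flux slope more than 3 SD above or below the plate's solvent-only control mean, mostly below; inconclusive = the two repeat wells disagreed; inactive = no significant shift from solvent-only controls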;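 note: raw slope with 0.1% DMSO as baseline and bumetanide as block control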
HEK293 Tl flux: counter-screen for KCC2 modulators: effect in parental HEK293 cells. thallium flux rate (normalised fluorescence) at 10 µM. thallium flux FluoZin2, ouabain; baseline-ratio fluorescence slope, 10–20 s after thallium. shares compounds with KCC2 mod. 46% of 3,700 active;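 active = thallium flux rate significantly above the same plate's solvent-only control wells, beyond their mean plus 3 SD; inconclusive = the two replicate wells gave conflicting results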
KCC2 retest ouab: confirmation of human KCC2 modulators with ouabain | shares compounds with KCC2 mod | 48% of 3,700 active | HEK293-KCC2, thallium flux FluoZin2 fluorescence; bidirectional: low = inhibitor, high = activator | raw Tl+ flux slope (below DMSO = inhibition, above = activation) at 10 µM | AID 1717;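 active = thallium flux slope beyond 3 SD from same-plate DMSO control mean in most replicates, usually higher, sometimes lower; inconclusive = repeat tests gave conflicting results; inactive = no significant difference from controls in most replicates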;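 note: slope of initial-normalized fluorescence between seconds 10 and 20 after thallium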
HEK293 Tl flux2: acts in parental HEK cells, second KCC2 counter-screen. AID 1718. HEK293 parental, thallium flux FluoZin-2 fluorescence slope. shares compounds with KCC2 mod. 33% of 3,700 active. thallium flux slope at 10 µM;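 active = thallium flux slope above the same plate's solvent-control mean plus 3 SD in both duplicate wells; inconclusive = duplicate wells that disagreed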;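 note: run without ouabain in cells lacking the KCC2 cotransporter; slope of fluorescence scaled to its starting value between 10 and 20 s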
Active calls of the source: *; i = inactive; ? = inconclusive; . = no result given.

SMILES	Furin inhibitor	NPY2 pot ag	KCC2 mod	NPY-Y1 antag	NPY-Y1 PAM-ag	NPY Y2 blocker	KCC2 sec1	KCC2 bumet counter	KCC2 secondary2	HEK293 Tl flux	KCC2 retest ouab	HEK293 Tl flux2
COc1ccc(CCNc2oc(COc3ccccc3Cl)nc2C#N)cc1OC	-7	-12	-2.9	1	-21	11	.	.	.	.	.	.
CN(C)S(=O)(=O)c1cccc(NC(=S)NN=C(Cc2ccccc2)Cc2ccccc2)c1	-8	-2	5.9*	6	-13	3	0.0069	0.0099*	0.034	0.014*	0.023	0.016*
O=C(NCc1cccs1)c1cc(S(=O)(=O)N2CCCCC2)ccc1Cl	-8	5	-0.81	-7	-3	-2	.	.	.	.	.	.
COc1ccc(C(=S)N2CCN(c3ccccc3C)CC2)cc1	-8	-21	i	.	-6	.	.	.	.	.	.	.
CC(=O)c1c(C)[nH]c(-c2ccccc2)nc1=S	-3	-7	14*	.	-9	.	0.017*	0.022*	0.031	0.013*	0.025	?
CC(NC(=O)c1ccnn1C)C1CCCO1 (stereo unspecified)	-26	-4	-0.69	-7	2	.	.	.	.	.	.	.
CC(C)(C)NC(=O)C(c1ccncc1)N(Cc1ccco1)C(=O)c1ccc(-c2ccccc2)[nH]1 (stereo unspecified)	-29	-5	-5*	-8	0	.	0.0057	0.0052	0.024*	0.0076	?	0.011
COc1ccc(-c2nnc(S/C(=C/c3ccc(Cl)cc3)C(=O)O)o2)cc1	-27	-12	-3*	6	15	.	0.0082	0.0055*	0.023*	0.0077	0.016*	0.0099
Cn1c(-c2ccc3c(c2)OCO3)cnc1NCc1ccccc1	0	3	0.63	12	-15	10	.	.	.	.	.	.
Nc1n[nH]c(N)c1N=Nc1ccc(Cl)cc1Cl	-6	21	-0.61	-4	13	-1	.	.	.	.	.	.
O=C(NC(=S)Nc1nc2ccc(F)cc2s1)c1ccco1	-15	3	41*	2	6	.	?	0.13*	0.097*	0.092*	0.11*	0.089*
COC(=O)C(Cc1ccc(O)cc1)NC(=O)c1ccccc1 (stereo unspecified)	-23	15	.	0	11	-1	.	.	.	.	.	.
CN(C)c1ccc(/C=N/NC(=O)C(O)(c2ccccc2)c2ccccc2)o1	3	-2	.	1	0	1	.	.	.	.	.	.
CCOc1cc(Br)ccc1S(=O)(=O)NCc1ccccc1	-6	-14	.	7	-6	4	0.007	0.0051	0.024*	0.0074	0.016*	0.01
CCOc1ccc(C2NC(=O)NC(C)=C2[N+](=O)[O-])cc1OC (stereo unspecified)	-12	-30	0.94	.	10	.	.	.	.	.	.	.
O=C(CSc1nnc(-c2ccc(F)cc2)o1)N1CCN(C(=O)c2ccco2)CC1	-21	14	-4.4*	1	-1	0	0.0079	0.0066	0.03*	0.0045	0.018*	0.012
COCCn1c(-c2ccc(Cl)cc2Cl)nc2c(c(=O)c3ccccc3n2C)c1=O	-25	5	-3.4*	-2	6	1	0.006	0.0047	0.024*	?	0.013*	0.0096
O=C1C[C@H]2[C@H](CO)[C@@H](OC(=O)c3ccc(-c4ccccc4)cc3)C[C@H]2O1	-3	-9	-3.4	.	-4	.	.	.	.	.	.	.
COc1ccccc1Oc1ncnc2c1cnn2-c1ccccc1	-21	-15	-5*	6	-4	.	?	0.0056	0.033	0.0036	0.015*	0.011
CC(=O)CCC(=O)OCC(=O)c1ccc(C(F)(F)F)cc1	-6	-9	0.014	.	-11	.	.	.	.	.	.	.
CCn1c(CCNC(=O)c2cccs2)nnc1SCC(=O)Nc1nc(-c2ccccc2)cs1	-10	-7	-3.2*	-7	-3	0	0.0085	0.0046	?	0.0066	0.014*	0.01
COc1ccccc1N1CCN(C(=S)NC(=O)/C=C/c2ccccc2)CC1	-22	-2	6.7*	.	-18	.	0.0059	0.011*	0.034	0.014*	?	0.014*
Cc1cc(Nc2cc(Cl)cc(Cl)c2)nc(N)n1	-12	-18	-1.5	.	-16	.	.	.	.	.	.	.
COc1ccccc1N1C(=O)C2C(c3ccc(F)cc3)NN(C(=O)c3ccc(C)cc3)C2C1=O (stereo unspecified)	-17	1	-0.25	3	-2	.	.	.	.	.	.	.
O=C(COC(=O)c1cc(S(=O)(=O)N2CCOCC2)ccc1O)NCC1CCCO1 (stereo unspecified)	-12	-8	.	-1	5	3	0.011	0.0075	0.033	0.008	0.023	0.011
SMILES	Furin inhibitor	NPY2 pot ag	KCC2 mod	NPY-Y1 antag	NPY-Y1 PAM-ag	NPY Y2 blocker	KCC2 sec1	KCC2 bumet counter	KCC2 secondary2	HEK293 Tl flux	KCC2 retest ouab	HEK293 Tl flux2
Cn1nc(C(=O)N2CCN(C(c3ccccc3)c3ccccc3)CC2)c2ccccc2c1=O	-9	-2	-0.2	.	-17	.	.	.	.	.	.	.
O=c1cc(-c2ccccc2)nc(SCc2ccc(F)cc2)[nH]1	-24	-5	3.9*	4	-5	4	0.0065	0.0048	0.027	0.0075	0.018	0.0099
Cn1cnnc1Sc1ccc(/C=C(\CCC(=O)O)c2nc3ccccc3s2)cc1[N+](=O)[O-]	-2	-7	-6.8*	-2	-5	.	0.0057	0.0048	0.025*	0.0059*	0.014*	0.0097
COc1ccc(N/C(N)=N/c2nc(CSc3ccc(C)cc3)cc(=O)[nH]2)cc1	-21	0	.	-2	17	3	0.015	0.004	0.031	0.0076	0.015	0.011
O=C(Nc1nc(-c2ccccc2)ns1)c1cccs1	-24	14	.	4	-7	-1	0.0069	0.005	0.026	0.0069	0.015*	0.0098
CC(C)c1ccc(NC(=O)c2cccnc2)cc1	-28	5	-0.59	-1	16	1	.	.	.	.	.	.
Cc1cccc(C)c1OCc1n[nH]c(=S)n1N	-34	7	-0.37	4	8	.	.	.	.	.	.	.
Oc1ccc(O)c(-c2cnns2)c1	-28	20	0.016	-9	12	6	.	.	.	.	.	.
CCN(CC)CCN(C)C1CCC(c2ccccc2)CC1 (stereo unspecified)	-28	-9	-0.21	9	-35	7	.	.	.	.	.	.
O=C(NC(=S)Nc1nc(-c2cccc([N+](=O)[O-])c2)cs1)c1ccccc1Cl	-20	-15	4.8*	9	-5	.	0.0073	0.0079*	0.03	0.012*	0.024*	0.014*
S=c1[nH]cnc2scc(-c3ccc(Br)cc3)c12	-23	-5	48*	2	1	.	0.055*	0.14*	?	?	0.094*	0.027*
